Data set [1] can be described thus: Drug level in C57BL/6 mouse plasma at 10 mg/kg, sc after 30 mins by LC-MS analysis. The data set is classed as ADME, organism-based. The conditions noted are these: in vivo, 0.5 h. The method, boiled down:
(§1)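 Mice individually weighed, then given a single SC dose of 10 mg/kg. Blood taken by retro-orbital bleeding at set time points. Plasma levels measured by triple-quadrupole LC/MS; plasma half-life derived from these levels.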

The nature of data set [2]: Tmax in C57BL/6 mouse at 10 mg/kg, sc by LC-MS analysis. Format: ADME, organism-based. The conditions noted are these: in vivo. Summed up:
as §1

Data set [3] in a line: Cmax in C57BL/6 mouse at 10 mg/kg, sc by LC-MS analysis. To be noted: in vivo. Format: ADME, organism-based. More on the design: route subcutaneous, dose 10 mg/kg. Summed up: as §1
In another data set the test system is HepG2. Description: Antiproliferative activity against human HepG2 cells assessed as growth inhibition after 48 hrs by PrestoBlue dye based fluorescence assay. Format: functional, cell-based. The conditions noted are these: HepG2, 48 h.
The subject of the next data set is T47D. The data set is described as follows: Antiproliferative activity against human T47D cells assessed as growth inhibition after 48 hrs by PrestoBlue dye based fluorescence assay. Format: functional, cell-based.
The subject of the next data set is VCaP. Description: Antiproliferative activity against human VCap cells assessed as growth inhibition after 48 hrs by PrestoBlue dye based fluorescence assay. Format: functional, cell-based.
The subject of another data set is HCC1954. Description: Antiproliferative activity against human HCC1954 cells assessed as growth inhibition after 48 hrs by PrestoBlue dye based fluorescence assay. The data set is classed as functional, cell-based. The conditions noted are these: HCC1954, 48 h.

Molecules are shown by their SMILES.

The compound `CCCCCCCCCCCCCCCc1cccc(O[C@H]2C[C@@H](C(=O)NC(c3ccccc3)c3ccccc3)N(C(=O)[C@@H](NC(=O)[C@H](C)NC)C(C)(C)C)C2)c1` gave a Cp in data set [1] of 1985.4 nM. Moreover, in data set [2], the Tmax – broadly, the time at which the peak concentration occurs – turned out to be 15.5 h. Besides, the Cmax – broadly, the highest concentration seen after dosing – in data set [3] came out at 3970.8 nM.
Consider `CCCCCCCCCCCCCCCc1cccc(O[C@H]2C[C@@H](C(=O)NCC(c3ccccc3)c3ccccc3)N(C(=O)[C@@H](NC(=O)[C@H](C)NC)C(C)(C)C)C2)c1`, for which the EC50 (in general, the concentration at which the effect is half-maximal) in the data set with HepG2 worked out at 5.4 µM; with T47D, 9 µM.
For `CCCCCCCCCCCCCCCCS[C@H]1C[C@@H](C(=O)NCC(c2ccccc2)c2ccccc2)N(C(=O)[C@@H](NC(=O)[C@H](C)NC)C(C)(C)C)C1`, the EC50 with VCaP was 8.9 µM; with HCC1954, 17.5 µM.

These data come from ChEMBL document CHEMBL4699443, “Position of lipidation influences anticancer activity of Smac analogs” (Bioorg Med Chem Lett, 2019).
